Source: PubChem
TAAR1 antag – human TAAR1 antagonism. AID 624466. Q96RJ0. inhibition, % at 3 µM. CHO RD-HGA16 TAAR1, Fluo-8 calcium fluorescence, antagonist. actives 1.5% (n = 360,000);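 active means inhibition above a per-plate cutoff, the mean inhibition of test compounds on that plate plus 3 SD, cut at about 49% in these data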;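 further: 0% = DMSO plus EC80 beta-PEA response and 100% = DMSO alone without agonist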
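Test system: hTAAR1-expressing CHO RD-HGA16 cells, Gα16-coupled; Probe or stimulus: EC80 β-phenethylamine stimulus; Compound dosing: single nominal final test compound concentration of 3 µM; Timing: 140 s kinetic read after compound, 140 s after agonist; Signal: Fluo-8 calcium-sensitive fluorescence; Measure: % inhibition of agonist calcium response; Controls: DMSO and EC80 PEA controls.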
CHO parental Ca – counter-screen for OX1R antagonists: effect in parental CHO cells | parental CHO-K1, ATP-induced calcium, Fluo-8 fluorescence | inhibition, % at 5.6 µM | actives 0.63% (n = 330,000);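 active means inhibition above that plate's mean sample inhibition plus 3 SD, cut at about 26% in these data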;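 further: 0% = ATP-challenged DMSO wells and 100% = DMSO wells without ATP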
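Assay system: untransfected parental CHO cell line. Also added: ATP agonist challenge. Dosing: one dose, 5.6 µM nominal. Measured by: Fluo-8 fluorescence. Read-out: % inhibition. Benchmarks: ATP wells versus no-ATP DMSO wells. Repeats: no replicates.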
GPR7 antag – human neuropeptides B/W receptor 1 antagonism; AID 1861; P48145; GPR7-expressing cells, fluorescence antagonist assay; inhibition, % at 4.4 µM; actives 1.1% (n = 290,000); in the data active means inhibition above about 16%, passing the limit was not always enough;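 further: cells stimulated with the agonist NPW; 0% = agonist with vehicle and 100% = vehicle without agonist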
OX1R antag-1 – blocks the human orexin 1 receptor; O43613; CHO/OX1R cells, Fluo-8 calcium fluorescence, orexin A; inhibition, % at 5 µM; actives 0.43% (n = 330,000);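 active means inhibition above its plate's threshold, mean inhibition of all tested compounds on the plate plus 3 SD, cut at about 37% in these data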;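 further: 0% = orexin A challenge wells and 100% = SB-334867-A antagonist wells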
Target sequence (O43613 whole entry, looked up): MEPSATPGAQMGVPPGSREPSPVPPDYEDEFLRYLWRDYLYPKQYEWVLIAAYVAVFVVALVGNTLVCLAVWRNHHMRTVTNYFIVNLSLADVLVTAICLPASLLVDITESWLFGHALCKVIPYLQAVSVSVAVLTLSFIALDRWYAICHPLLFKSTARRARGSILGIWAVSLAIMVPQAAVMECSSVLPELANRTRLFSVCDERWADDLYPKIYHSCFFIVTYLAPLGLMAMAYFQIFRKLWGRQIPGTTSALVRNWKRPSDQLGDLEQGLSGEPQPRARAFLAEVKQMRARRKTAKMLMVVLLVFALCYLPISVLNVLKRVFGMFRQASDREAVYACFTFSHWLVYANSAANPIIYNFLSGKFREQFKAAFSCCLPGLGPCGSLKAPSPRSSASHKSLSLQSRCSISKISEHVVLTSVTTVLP
OX1R antag-2 – antagonists of human orexin 1 receptor (OX1R). O43613. OX1R-expressing cells, FRET antagonist read-out. inhibition, % at 6.6 µM. actives 1.8% (n = 330,000). AID 485270; in the data active means inhibition mostly above about 38%, no sharp cut-off; inactive means mostly below about 40%;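 further: 0% = agonist challenge alone and 100% = reference antagonist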
TAAR1 ag – agonists of human TAAR1 | Q96RJ0 | CHO RD-HGA16 TAAR1, Fluo-8 calcium fluorescence; vehicle wells 0%, saturating PEA agonist 100% | activation, % at 3 µM | actives 0.99% (n = 360,000) | AID 624467;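 active means activation above the mean activation of all test compounds in the run plus 3 SD, cut at about 38% in these data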
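Benchmarks: low control DMSO, high control PEA (EC100); System: CHO RD-HGA16 cells carrying human TAAR1 plus Gα16; Detection: Fluo-8 fluorescence, 5 s baseline then 140 s kinetic read; Schedule: 17-24 h plating, Fluo-8 75 min 37 °C, 30 min RT; Read-out basis: % activation from peak over basal fluorescence ratio, DMSO-to-PEA scaled.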
Starred values were filed as active, the others as inactive; x = no result given. Compounds with a hit are over-represented: about 4.6% of the library has one in this group of screens.

SMILES | TAAR1 antag | CHO parental Ca | GPR7 antag | OX1R antag-1 | OX1R antag-2 | TAAR1 ag
CCOC(=O)Nc1ccc2c(c1)N(C(=O)CN1CCN(C)CC1)c1ccccc1S2 | 4 | -16 | -1 | -17 | -2 | 16
O=C1c2cc([N+](=O)[O-])ccc2-c2ncccc21 | -11 | 3 | -10 | -15 | 67* | 0
O=C(CCCN1C(=O)c2ccccc2C1=O)NCCN1C(=O)S/C(=C\c2cccs2)C1=O | 37 | -28 | 3 | -20 | 66* | 10
O=C(c1csc2ccccc12)N1CCCCCC1 | 1 | 7 | -14 | -14 | 9 | -1
CCOc1ccc2c(c1)sc(N)[n+]2Cc1cc(C)cc2cccnc12 | -7 | -8 | 35* | -10 | 11 | 25
Cc1ccc(-c2nc(CSCC(=O)N3CCCC3)c(C)o2)cc1 | -9 | -9 | -3 | -10 | 14 | 15
Cc1ccc(C(=O)Nc2ccccc2C(=O)NC(Cc2ccccc2)C(=O)O)cc1 (configuration not stated) | 7 | -11 | 9 | -5 | 7 | 2
CC(C)[C@@H](C(=O)OCC(=O)Nc1ccc2c(c1)OCO2)N1C(=O)c2ccccc2C1=O | 15 | -34 | -2 | -23 | 34 | 23
COc1ccc(CN(CCc2ccccc2)Cc2ccccc2)cc1OC | 12 | -50 | -6 | -40 | 60* | 18
CCOC(=O)C1CCN(CC(O)COCc2cccs2)CC1 (configuration not stated) | -7 | 0 | -13 | 2 | 2 | 1
CCn1c(=O)c2cc(C(=O)Nc3ccc(OC)cc3OC)sc2c2ccccc21 | 6 | -5 | -19 | 1 | 13 | 0
Cn1c(Cn2c(=O)sc3ccccc32)nnc1SCc1ccccc1F | 9 | 43* | -9 | -15 | 13 | -1
CCOc1ccc(-c2nc(CSCC(=O)N3CCN(C(=O)c4ccco4)CC3)c(C)o2)cc1 | -13 | -18 | -5 | -30 | 6 | 0
Cc1ccc2c(CN3CCN(Cc4ccc5c(c4)OCO5)CC3)cc(=O)oc2c1C | -26 | -20 | -17 | -18 | 16 | -1
CCOC(=O)[C@@H]1[C@H]2COc3cc(OC)ccc3[C@H]2N2C(=O)N(c3ccc(C(F)(F)F)cc3)C(=O)[C@]12C | 26 | 50* | x | 31 | 20 | 7
O=[N+]([O-])c1ccc(N2CCOCC2)cn1 | 13 | -3 | -3 | -16 | 40* | 2
CN(NS(=O)(=O)c1ccc(Cl)cc1)c1nc(C(F)(F)F)nc2ccccc12 | -15 | 4 | -2 | -21 | 55* | 5
COc1cccc2oc(-c3ccco3)cc(=O)c12 | 0 | -8 | 1 | -4 | 29 | 0
COc1ccc(-c2cc(-c3c(O)c(OC)c4occc4c3OC)[nH]n2)cc1OC | 5 | -18 | -13 | 62* | 70* | -2
CCOc1ccccc1CNC(=O)Cn1ccc2cc(S(=O)(=O)N3CCCCCC3)ccc21 | 7 | -26 | 7 | -22 | 9 | 5
Cc1ccc(N=Nc2c(=O)[nH]n3c(=O)cc(C)[nH]c23)cc1 | -4 | 10 | -1 | 1 | 55* | 3
CCCCNc1c(-c2cccc(-c3ccc(OC)cc3)c2)nc2ccc(C)cn12 | 81* | 74* | x | 46* | 52 | 12
O=C(O)Cc1ccc(NC(=O)COc2ccc3ccccc3c2)cc1 | -1 | -6 | -10 | 5 | -1 | 3
O=C1NC(Cc2ccc(O)cc2)c2nc3ccc(Cl)cc3c(=O)n2-c2cc(Cl)ccc21 (configuration not stated) | 19 | -9 | x | -9 | 1 | 8
CN1c2ccsc2C(O)=C(C(=S)Nc2ccc(F)c(Cl)c2)S1(=O)=O | 10 | -11 | 2 | -5 | 50* | 9
CN(C)c1ccc(/C=C(\NC(=O)c2ccccc2)C(=O)NCCCn2ccnc2)cc1 | 19 | -5 | -11 | -1 | 40* | -1
COC(=O)c1ccc(-n2nnnc2SCC(=O)Nc2ccccc2OC)cc1 | 4 | -11 | 5 | 1 | 14 | 6
Oc1ccc(N=Nc2ccc3ccccc3c2)cc1 | 13 | 43* | -3 | 5 | -1 | 0
